rRNA inh HTS: selective bacterial rRNA inhibition in E. coli | E. coli WT GFP vs humanized-ribosome RFP mutants, fluorescence, 24 h; active compounds read low; DMSO median 0, no signal -100 | GFP signal change (wild-type ribosome), % (test concentration not listed) | 350,000 tested, 1.6% active | AID 720706;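 active = significant combined selectivity score with lowered wild-type GFP, culture density cut under 30%, mutant RFP and density less affected; inactive = any of these conditions unmet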
DENV2 CPE rescue: protects cells from dengue virus 2 cytopathic effect; CPE inhibition, % at 9.99 µM; AID 651640; DENV2-infected cells, cytopathic effect rescue, plate reader; 350,000 tested, 1.7% active; in the data active = CPE inhibition above about 20%, passing the limit was not always enough; inconclusive = no clear call, values can overlap the other calls; tested in BHK-21 cells;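 note: 0% = median of neutral control wells and 100% = median of positive control wells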
FN deposition inh: fibronectin deposition inhibition; 350,000 tested, 0.086% active; AH1F fibroblasts, Alexa488-fibronectin deposition fluorescence, overnight; inhibition, % at 12.6 µM; AID 743247;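 active = mean inhibition across replicates of 30% or more, regardless of how many single replicates reach that level; inconclusive = mean under 30% yet at least half of replicates reach 30%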;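 note: positive control wells lacked labelled fibronectin entirely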
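Assay system: AH1F fibroblast monolayer, labelled fibronectin deposition. Amount: 10000 cells per well. Also added: labelled fibronectin 24 nM. Compound: single-point pinned compound. Incubation: cell attachment 1 h, compound and FN exposure overnight. Detection: fluorescence after three HBSS washes, excitation 485 nm, emission 525 nm. Read-out: inhibition of fibronectin deposition signal.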
PglD inh: blocks C. jejuni PglD acetyltransferase activity; inhibition, % at 12.5 µM; purified PglD enzyme, DTNB colorimetric CoA detection; 360,000 tested, 0.098% active; in the data active = inhibition above about 16%, passing the limit was not always enough; inconclusive = no clear call, values can overlap the other calls
HIV Env fusion: HIV envelope-mediated fusion inhibition; HeLa-JRFL Env/CEM21 cell fusion, luciferase; 360,000 tested, 1.1% active; AID 651610; inhibition, % at 12.3 µM;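 active = mean replicate inhibition score of at least 50 and every replicate individually at or above 50; inconclusive = only one of the two criteria met; inactive = mean below 50 and not all replicates reaching 50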;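 note: 0% = plate neutral controls and 100% = maraviroc near 300 nM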
PGC1a acetyl inh: PGC1a acetylation modulation, inhibitor mode; U2OS PGC1a acetylation, AlphaScreen anti-acetyl-lysine; with virally co-expressed GCN5 acetyltransferase; 350,000 tested, 0.17% active; inhibition, % at 15.6 µM;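 active = every replicate shows inhibition of at least 40%; inconclusive = mean inhibition at least 40% but some replicate below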;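 note: 0% = neutral control wells and 100% = positive control wells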
An asterisk follows results filed as active; ? = inconclusive; . = not tested or not shown; ! = a repeat was not active; [ ] = dose if it differs, or a comment. Only some compounds are listed: those with a hit (about 3.5% of all), similar ones and a draw of the others.

SMILES	rRNA inh HTS	DENV2 CPE rescue	FN deposition inh	PglD inh	HIV Env fusion	PGC1a acetyl inh
C[C@@H]1CN([C@H](C)CO)C(=O)c2cc(-c3ccc(C#N)cc3)cnc2O[C@H]1CN(C)Cc1cccnc1	1.5	17.9	-2.0	-1.5	2.1[16.7 µM]	3.6
C[C@H](CO)N1C[C@H](C)[C@@H](CN(C)Cc2ccc(-c3ccccc3)cc2)Oc2c(NC(=O)c3nc4ccccc4s3)cccc2C1=O	-2.8	-8.5	.	2.8	-6.9[16.7 µM]	.
C[C@@H]1CN([C@H](C)CO)C(=O)c2cc(NC(=O)CCN3CCOCC3)ccc2O[C@H]1CN(C)CC1CCCCC1	2.1	0.7	-1.2	0.6	-1.4[16.7 µM]	-7.2
Cc1sc(-n2cccc2)c(C(=O)O)c1C	.	.	13.0	0.9	-31.6	0.0
COc1ccccc1N1CCN(Cc2ccc(O)c3ncccc23)CC1	.	.	.	-1.8	74.8*	35.3
CCOc1ccccc1N(CC(=O)Nc1ccc(OC)cc1)S(=O)(=O)c1ccccc1	-5.4	27.9*	-6.8	-1.1	13.1	0.1
O=C(c1ccccc1)N1CC[C@@H]2[C@H](CO)Nc3ccc(C#Cc4cccc(F)c4)cc3[C@@H]21	-6.5	116.2*	24.8	2.0	.	1.7
O=[N+]([O-])c1cccnc1N1CCN(Cc2ccc3c(c2)OCO3)CC1	-12.4	34.3*	-8.5	0.1	-5.4	-13.3
CC(=O)N1CC2(C1)[C@H](c1ccccc1)[C@H](CO)N2Cc1cccc(Cl)c1	-7.0	14.7	.	.	.	-8.4
C[C@@H]1CN([C@H](C)CO)C(=O)Cc2cc(NC(=O)NC3CCCCC3)ccc2O[C@H]1CN(C)S(=O)(=O)c1ccccc1	-1.2	5.9	-8.8	0.2	.	-6.8
COc1ccc(CC(=O)NC2CCCCCC2)c(OC)c1	1.8	63.8*	6.4	-7.8	-14.3	.
C[C@@H]1CN([C@@H](C)CO)C(=O)c2cc(NC(=O)CCCCCC(=O)Nc3ccccc3N)ccc2O[C@H]1CN(C)C(=O)Nc1ccc2c(c1)OCO2	-4.4	16.2	.	.	.	10.3
Cc1nc(C)c(CC(=O)N/N=C/c2ccc(O)cc2)c(=O)[nH]1	9.9	31.3*	-0.8	.	.	.
O=c1c2ccccc2nc2c3ccccc3c(NCCO)nn12	-6.8	73.1*	-1.9	0.4	-68.3	-7.1
CN(C)c1cc[n+](CC(=O)c2ccc(-c3ccccc3)cc2)cc1	-15.4	1.2	1.9	.	63.8*	.
C[C@H]1CCCCO[C@H](CN(C)C(=O)c2ccccc2)[C@@H](C)CN([C@@H](C)CO)C(=O)c2cc(NC(=O)Nc3ccccc3)ccc2O1	-2.5	4.4	-27.0	9.4	-47.9[16.7 µM]	-11.6
CCOc1ccc(NC(=O)c2ccc(NC(=O)c3ccc(CN4CCOCC4)cc3)cc2)cc1	5.0	-1.6	-6.9	.	12.1	5.5
CN(C)c1ccc(NC(=S)Nc2ccc3c(c2)c(=O)n(C)n3-c2ccc(C(C)(C)C)cc2)cc1	3.3	1.1	-2.4	-2.7	58.0*	8.6
NS(=O)(=O)c1ccc(Sc2nc3ccccc3s2)c([N+](=O)[O-])c1	-25.1*	-8.1	2.5	0.9	73.4*	1.1
Cc1ccc(-c2csc(NC(=O)c3ccc(S(=O)(=O)N4CCc5ccccc54)cc3)n2)cc1	3.9	25.4*	0.9	-4.4	38.5	12.8
COc1ccccc1C#Cc1cnc2c(c1)C(=O)N([C@H](C)CO)C[C@H](C)[C@H](CN(C)C(C)=O)O2	4.9	-12.0	.	-0.7	7.0[16.7 µM]	1.2
COC(=O)[C@H](C(C)C)N(Cc1ccccc1)S(=O)(=O)CCN1CCCC1	2.4	-0.2	-1.7	5.2	-44.5	-0.8
CCN(CC(=O)Nc1cc(Cl)ccc1-n1cncn1)Cc1nc2ccccc2c(=O)[nH]1	-5.2	30.8*	5.6	-3.3	5.9	5.7
C[C@@H]1CCCCO[C@@H](CN(C)CC2CCCCC2)[C@@H](C)CN([C@H](C)CO)C(=O)c2cc(NS(=O)(=O)c3ccc(Cl)cc3)ccc2O1	1.9	62.7*!	-9.3	-3.3	-55.6	16.2
Cc1cc(C(=O)CN2C(=O)NC(C)(c3ccc(F)c(F)c3)C2=O)c(C)n1C1CC1 (stereo not given)	.	.	9.5	0.0	-10.3	-2.2
SMILES	rRNA inh HTS	DENV2 CPE rescue	FN deposition inh	PglD inh	HIV Env fusion	PGC1a acetyl inh
CO[C@@H](CN(C)C(=O)c1ccccc1F)[C@H](C)CN([C@H](C)CO)S(=O)(=O)c1ccccc1	-2.6	-2.0	-5.4	3.5	.	-3.5
O=C(/C=C/c1ccccc1)CC(O)(c1ccccc1)C(F)(F)F (stereo not given)	.	.	.	2.5	.	?
COCCOC(=O)C1=C(C)NC(SCC(=O)NC(C)(C)C)=C(C#N)C1c1ccco1 (stereo not given)	-5.8	-8.5	3.2	-2.2	2.7	4.8
CCc1cccc(NC(=O)CCC(=O)N2CCSc3ccccc32)c1	-23.6*	3.3	12.7	4.4	0.4	-12.5
CC(=O)N1CC2(C1)[C@H](c1ccc(-c3ccc(F)cc3)cc1)[C@H](CO)N2C(C)=O	-2.7	82.5*	.	.	.	2.7
COC(=O)C1=C(C)N(Cc2ccc(F)cc2)C(=S)NC1c1ccc(Cl)cc1 (stereo not given)	-4.2	1.1	1.7	.	58.8*	.
CN(Cc1nc2ccccc2c(=O)[nH]1)C(=O)c1cccc(S(=O)(=O)N2CCCCCC2)c1	.	2.0	-1.2	1.5	.	2.2
C(=C\c1ccccc1)/CN1CCN(Cc2ccc3c(c2)OCO3)CC1	5.4	-1.4	-2.8	-10.5	-5.4	4.1
COc1ccc(CN(C)C[C@@H]2OCCCC[C@H](C)Oc3ccc(NS(=O)(=O)c4ccc(Cl)cc4)cc3C(=O)N([C@@H](C)CO)C[C@H]2C)cc1	-9.3	31.0*	0.1	-2.3	3.6[16.7 µM]	-11.4
C[C@@H]1CN([C@H](C)CO)C(=O)Cc2cc(NC(=O)CCCCCC(=O)Nc3ccccc3N)ccc2O[C@@H]1CN(C)Cc1ccc(Cl)c(Cl)c1	-6.7	84.2*	.	-0.6	13.8[16.7 µM]	2.7
Cc1ccc(S(=O)(=O)N(C)C[C@@H]2OCCCC[C@@H](C)Oc3ccc(NC(=O)Nc4c(C)noc4C)cc3C(=O)N([C@@H](C)CO)C[C@@H]2C)cc1	0.4	-11.7	-7.5	1.6	-49.1[16.7 µM]	-32.6
O=C(O)c1ccc(S(=O)(=O)Nc2ccc(O)c(Sc3nc4ccccc4s3)c2)cc1	-23.4*	12.3	5.1	1.9	-7.3	7.5
CC(=O)N1[C@@H](CO)[C@@H](c2ccc(-c3cccc(F)c3)cc2)[C@@H]1CNC(=O)C1CC1	-4.1	6.6	-10.6	1.2	.	-5.5
C[C@H](CO)N1C[C@H](C)[C@@H](CN(C)C(=O)c2ccccc2)Oc2cc(C3=CCCC3)ccc2S1(=O)=O	2.1	5.0	.	-1.6	-2.2[16.7 µM]	.
CCCCNC(=S)NCC(c1ccccc1)c1c[nH]c2ccccc12 (stereo not given)	-49.1*	4.1	7.9	6.7	7.4	-5.6
CO[C@@H]1CN(C)C(=O)c2ccc(NC(=O)C3CCCC3)cc2OC[C@H](C)N(C)C[C@@H]1C	-1.0	-3.1	2.7	-1.8	.	.
COc1cccc(CNC(=O)CCc2nnc3ccc(NCCCN4CCCC4=O)nn23)c1	5.0	-0.9	30.0*	-4.0	-22.0	2.0
CCC(=O)NC[C@@H]1[C@@H](c2ccc(C3=CCCC3)cc2)[C@@H](CO)N1C(=O)CC	1.7	-3.0	0.9	.	.	.
O=C(Cc1cccnc1)N1CC2(C1)[C@@H](c1ccccc1)[C@@H](CO)N2C(=O)C1CCOCC1	1.6	22.3*	-6.9	.	.	12.4
C[C@H](CO)N1C[C@H](C)[C@@H](CN(C)C(=O)Nc2ccccc2)Oc2ccc(NS(=O)(=O)c3ccc(Cl)cc3)cc2CC1=O	2.6	58.3*	.	-1.6	.	2.6
Cn1c(=O)c2c(nc(NCc3cccnc3)n2Cc2cccc(C(F)(F)F)c2)n(C)c1=O	.	.	.	4.4	.	-12.8
CC1CC(C)CN(C(=O)c2ccc(-c3ccc([N+](=O)[O-])cc3)o2)C1 (stereo not given)	-20.9*	-2.9	-2.6	-5.4	-40.4	-0.4
CO[C@H]1CN(C)C(=O)c2cc(NC(=O)c3ccccc3)ccc2OC[C@H](C)N(C(C)=O)C[C@@H]1C	3.2	2.3	7.3	-1.5	.	-4.2

Screens as filed in PubChem BioAssay.
